In PubChem BioAssay one finds viability, differential viability (reversal) and inhibition data, which are given here for twelve compounds.

The source made the active and inactive calls.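 The calls were made as follows, unless noted: active = viability at or under a set limit in both replicates, limit being median viability minus 3 SD (cut at about 48% in these data, passing the limit was not always enough); inconclusive = at or under the limit in just one replicate; inactive = at or above the limit in both replicates.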

A short description of assay [1]: reduced viability of SK-BR-3 breast cancer cells – cell-based, 24 h, human, pilot screen (AID 572;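 active = viability at or below 10% of carrier control in both of two separate runs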;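 also: compound exposure lasted between 18 and 24 h rather than exactly 24 h; 100% = carrier-treated control wells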). As to conditions: SK-BR-3 viability, CellTiter-Glo luminescence, at 10 µM, stronger effect = lower value. Background: Cellular ATP, detected with luciferase, serves as a proxy for viable cell number.
The nature of assay [2]: HUVEC growth inhibition – cell-based, human, primary screen (AID 575;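 active = viability at or below 30% in both replicate assays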;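 also: 100% = median of untreated cell wells with 0.1% DMSO on each plate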). As to conditions: HUVEC proliferation, CellTiter-Glo luminescence, 72 h; at 10 µM; stronger effect = lower value. In a few lines:
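system = HUVEC primary cells | amount = 1250 cells/well | buffer or medium = supplemented EBM, 2% fetal bovine serum | dosing = single-point 10 µM, DMSO 0.1% final | times = 72 h compound incubation | detection = CTG luminescence | read-out = % viability relative to median vehicle-well signal on each plate | control set = vehicle and MePR control wells | format = collagen-coated 384-well format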

The nature of assay [3]: H69AR cell proliferation blockers – human, duplicate replicates, primary screen (AID 580).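 Also: 100% = mean luminescence of untreated wells and 0% = no signal.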 The note with it: H69AR lung tumor cells viability, ATP luminescence, 72 h; at 10 µM; stronger effect = lower value.
The nature of assay [4]: MRP1 drug-resistance reversers in H69AR cells – cell-based, doxorubicin co-treatment, pilot screen (AID 601;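 active = viability loss from added drug above about 55%, and viability with drug at most 40%, in both replicates, limit read from the data, passing the limit was not always enough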). As to conditions: CellTiter-Glo, 72 h, at 10 µM; for differential viability (reversal): stronger effect = higher value.
Assay [5] in a line: yeast transport mutant growth inhibition pilot in 384-well plates, post-Golgi transport modulator project (AID 636; in the data active = inhibition above about 31%). The note with it: absorbance 615 nm, about 18 h, stronger effect = higher value.
The nature of assay [6]: growth suppression of yeast trafficking mutant, preliminary HTS, modulators of trafficking downstream of Golgi apparatus project, 1536-format plate, OD 615 nm (AID 637; in the data active = inhibition above about 30%). As to conditions: yeast transport mutant growth, absorbance 615 nm, 18 h; stronger effect = higher value.
Setting [7] is: H69AR cells + 2 uM doxorubicin, measured here: viability with 2 uM doxorubicin, stronger effect = lower value.
The mark [8] stands for this setting: H69AR cells, compound alone cytotoxicity.

As to `C=CCSc1nnc(NC(=O)c2ccc(S(=O)(=O)NCC3CCCO3)cc2)s1` (stereo unspecified), the viability in assay [1] was 97% (inactive); in assay [2], 84.3% (inactive); in assay [3], 90.4% (inactive); in assay [4] (setting [7]) it was 93.2%; in assay [4] (setting [8]), 90.4%. For the same compound, the differential viability (reversal) in assay [4] (H69AR cells + 2 uM doxorubicin) is -2.83% (inactive). Besides, the inhibition is -3.84% (inactive) in assay [5] and -3.71% (inactive) in assay [6].

For `Cc1nnc(SCCCn2c(N3CCCCC3)nc3c2c(=O)[nH]c(=O)n3C)s1`, the viability in assay [1] is 104% (inactive); in assay [2] it was 92% (inactive); in assay [3], 97.4% (inactive); in assay [4] (setting [7]) it was 87.1%; in assay [4] (setting [8]), 97.4%. Moreover, the differential viability (reversal) in assay [4] (H69AR cells + 2 uM doxorubicin) was 10.2% (inactive). Also, the inhibition in assay [5] is -6.03% (inactive); in assay [6] it was 4% (inactive).

In the case of `O=C(Nc1ccccc1C(=O)NCCCn1ccnc1)c1ccccc1`, the viability is 81% (inactive) in assay [1]; 94.4% (inactive) in assay [2]; 96.8% (inactive) in assay [3]; 87.6% in assay [4] (setting [7]); 96.8% in assay [4] (setting [8]). Besides, the differential viability (reversal) in assay [4] (H69AR cells + 2 uM doxorubicin) is 9.21% (inactive). Further, the inhibition in assay [5] was -6.62% (inactive); in assay [6], -8% (inactive).

As for `Cn1c(=O)c2c(nc(CN3CCN(c4ccccc4F)CC3)n2CCN2CCOCC2)n(C)c1=O`, the viability in assay [1] is 101% (inactive); in assay [2] it was 96.8% (inactive); in assay [3] it was 93.9% (inactive); in assay [4] (setting [7]) it was 89.4%; in assay [4] (setting [8]) it was 93.9%. In assay [4] (H69AR cells + 2 uM doxorubicin), the differential viability (reversal) is 4.5% (inactive). Moreover, the figures for the inhibition in assay [5] and in assay [6] were -5.95% (inactive) and 0.91% (inactive), respectively.

As for `COCCN(Cc1cc2cc3c(cc2n2nnnc12)OCO3)C(=O)c1ccccc1F`, the viability was 94% (inactive) in assay [1]; 113% (inactive) in assay [2]; 101% (inactive) in assay [3]; 99.3% in assay [4] (setting [7]); 101% in assay [4] (setting [8]). Further, the differential viability (reversal) in assay [4] (H69AR cells + 2 uM doxorubicin) is 2.13% (inactive). Besides, the figures for the inhibition in assay [5] and in assay [6] were -6.35% (inactive) and -7.27% (inactive), respectively.

With `O=C(NCc1ccc2c(c1)OCO2)C1CCC(CNS(=O)(=O)c2ccccc2)CC1` (stereo unspecified), the viability was 92% (inactive) in assay [1]; 78.9% (inactive) in assay [2]; 92.2% (inactive) in assay [3]; 93.7% in assay [4] (setting [7]); 92.2% in assay [4] (setting [8]). Besides, the differential viability (reversal) in assay [4] (H69AR cells + 2 uM doxorubicin) is -1.49% (inactive). The inhibition in assay [5] is 0.52% (inactive); in assay [6] it was 1.15% (inactive).

As to `O=S(=O)(NCc1cn2ccccc2n1)c1cc(F)ccc1F`, the viability in assay [1] was 107% (inactive); in assay [2] it was 89.9% (inactive); in assay [3], 96.6% (inactive); in assay [4] (setting [7]) it was 87.2%; in assay [4] (setting [8]) it was 96.6%. In addition, the differential viability (reversal) in assay [4] (H69AR cells + 2 uM doxorubicin) was 9.41% (inactive). Besides, the inhibition in assay [5] was -5.68% (inactive); in assay [6], -6.36% (inactive).

For the compound `CCOc1ccccc1NC(=O)CSc1nnc2c(CC)c(C)nc(N)n12`, the viability in assay [1] was 104% (inactive); in assay [2] it was 113% (inactive); in assay [3], 96.3% (inactive); in assay [4] (setting [7]), 99.4%; in assay [4] (setting [8]), 96.3%. Also, the differential viability (reversal) in assay [4] (H69AR cells + 2 uM doxorubicin) was -3.08% (inactive). Further, the inhibition in assay [5] was -5.81% (inactive); in assay [6], -0.91% (inactive).

As for `COCCOC(=O)C1=C(C)NC(C)=C(C(=O)OC(C)C)C1c1cccc([N+](=O)[O-])c1` (stereo unspecified), the viability in assay [1] is 89% (inactive); in assay [2], 65.2% (inactive); in assay [3] it was 77.4% (inactive); in assay [4] (setting [7]), 96.4%; in assay [4] (setting [8]) it was 77.4%. The differential viability (reversal) in assay [4] (H69AR cells + 2 uM doxorubicin) was -19% (inactive). In addition, the results for the inhibition in assay [5] and in assay [6] were 1.56% (inactive) and 16.2% (inactive), respectively.

`COc1cccc2sc(NC(=O)c3ccc(S(=O)(=O)N4CCOCC4)cc3)nc12`: the viability in assay [1] was 113% (inactive); in assay [2] it was 85.5% (inactive); in assay [3] it was 86.7% (inactive); in assay [4] (setting [7]), 69.8%; in assay [4] (setting [8]), 86.7%. For the same compound, the differential viability (reversal) in assay [4] (H69AR cells + 2 uM doxorubicin) was 16.8% (inactive). Also, the inhibition was -7.16% (inactive) in assay [5] and -8.18% (inactive) in assay [6].

`O=C(Nc1ccccn1)N1CCOCC1`: the viability was 123% (inactive) in assay [1]; 110% (inactive) in assay [2]; 95.5% (inactive) in assay [3]; 89.1% in assay [4] (setting [7]); 95.5% in assay [4] (setting [8]). Besides, the differential viability (reversal) in assay [4] (H69AR cells + 2 uM doxorubicin) is 6.42% (inactive). Further, the inhibition in assay [5] was -7.3% (inactive); in assay [6], -5.45% (inactive).

In the case of `O=C(NCC1CCCO1)c1cc(-c2ccncc2)nc2ccc(S(=O)(=O)N3CCOCC3)cc12` (stereo unspecified), the viability was 106% (inactive) in assay [1]; 111% (inactive) in assay [2]; 95.8% (inactive) in assay [3]; 87% in assay [4] (setting [7]); 95.8% in assay [4] (setting [8]). Besides, in assay [4] (H69AR cells + 2 uM doxorubicin), the differential viability (reversal) is 8.86% (inactive). For the same compound, the inhibition in assay [5] is -7.87% (inactive); in assay [6], 4.18% (inactive).

As a reminder, the viability is a read-out of living cells in per cent, often relative to untreated cells. One may read the inhibition as the drop in the measured response relative to a control, in per cent.
